Results published in ChEMBL document CHEMBL3272137, “Narcotic antagonists. Synthesis and evaluation of some subsituted 1,2,3,4,5,6-hexahydro-1,4:2,6-dimethano-3-benzazocines” (J Med Chem, 1977).
Calls of active or inactive are those of the source. No cut-off for these calls is given here.

Assays:
Mus musculus [1] = assay: Toxicity in mouse assessed as convulsion at 40 mg/kg, sc; type: organism-based; set-up: dose 40 mg/kg, route subcutaneous; details: in vivo
Method in brief: (§1)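 Given subcutaneously as salts in aqueous solution, with dose expressed as free base.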

Mus musculus [2] = assay: Toxicity in mouse assessed as convulsion at 80 mg/kg, sc; type: organism-based; set-up: dose 80 mg/kg, route subcutaneous; details: in vivo; method in brief: as §1
Mus musculus [3] = assay: Narcotic antagonist activity in sc dosed mouse assessed as inhibition of oxymorphone-induced narcosis; type: functional
Method in brief: (§2)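 Given subcutaneously as salts in aqueous solution, with doses expressed as free base. ED50 was derived by probit analysis of dose-response data using at least three dose levels and at least six animals per dose level.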

Rattus norvegicus = assay: Narcotic antagonist activity in sc dosed rat assessed as inhibition of morphine-induced analgesic activity by tail flick test; type: functional; method in brief: as §2
Mus musculus [4] = assay: Narcotic antagonist activity in sc dosed mouse assessed as inhibition of oxymorphone-induced straub tail response; type: functional; method in brief: as §2
Mus musculus [5] = assay: Analgesic activity in mouse assessed as inhibition of phenylquinone-induced writhing at 40 mg/kg, sc; type: functional, organism-based; set-up: dose 40 mg/kg; method in brief: as §1
Mus musculus [6] = assay: Narcotic antagonist activity in mouse assessed as inhibition of oxymorphone-induced straub tail response at 40 mg/kg, sc; type: functional, organism-based; set-up: dose 40 mg/kg; method in brief: as §1
Mus musculus [7] = assay: Analgesic activity in sc dosed mouse assessed as inhibition of phenylquinone-induced writhing; type: functional; method in brief: as §2
Mus musculus [8] = assay: Toxicity in mouse assessed as tremor at 40 mg/kg, sc; type: organism-based; set-up: dose 40 mg/kg, route subcutaneous; details: in vivo; method in brief: as §1
Mus musculus [9] = assay: Toxicity in mouse assessed as depression at 40 mg/kg, sc; type: organism-based; set-up: dose 40 mg/kg, route subcutaneous; details: in vivo; method in brief: as §1

Compound | Activity (Mus musculus [1]) | Activity (Mus musculus [2]) | ED50 (Mus musculus [3]) | ED50 (Rattus norvegicus) | ED50 (Mus musculus [4]) | inhibition (Mus musculus [5]) | inhibition (Mus musculus [6]) | ED50 (Mus musculus [7]) | Activity (Mus musculus [8]) | Activity (Mus musculus [9])
CCC12CC3CC(c4ccc(O)cc41)C(C2)N3CC1CCC1 (stereo unspecified) | Toxic | Toxic | 5 mg/kg | 10 mg/kg | 15 mg/kg | inactive |  |  |  | 
CC12CC3CC(c4ccc(O)cc41)C(C2)N3CC1CCC1 (stereo unspecified) |  | Toxic |  |  |  | inactive | inactive |  |  | 
C=CCN1C2CC3c4ccc(O)cc4C(CC)(C2)CC31 (stereo unspecified) |  | Toxic | 1 mg/kg | 3.3 mg/kg | 8 mg/kg |  |  | 20 mg/kg | Toxic | 
CC(C)=CCN1CC[C@]2(C)c3cc(O)ccc3C[C@H]1[C@H]2C [(+)-PENTAZOCINE] |  |  | 10.1 mg/kg |  | 12 mg/kg |  |  | 3.7 mg/kg |  | 
CCC12CC3CC(c4ccc(O)cc41)C(C2)N3 (stereo unspecified) | Toxic | Toxic |  |  |  |  | inactive | 12.9 mg/kg |  | 
CCC12CC3CC(c4ccc(O)cc41)C(C2)N3CC1CC1 (stereo unspecified) |  | Toxic | 0.32 mg/kg | 0.44 mg/kg | 2.24 mg/kg | Active |  |  |  | 
CCC12CC3CC(c4ccc(O)cc41)C(C2)N3C (stereo unspecified) |  | Toxic |  |  |  |  | inactive | 24.3 mg/kg |  | 
CC12CC3CC(c4ccc(O)cc41)C(C2)N3CCC1CC1 (stereo unspecified) |  | Toxic |  |  |  | inactive | inactive |  |  | 
CCC12CC3CC(c4ccc(O)cc41)C(C2)N3CCC1CC1 (stereo unspecified) |  | Toxic |  | > 20 mg/kg | > 20 mg/kg | Active |  |  |  | Toxic
CC12CC3CC(c4ccc(O)cc41)C(C2)N3 (stereo unspecified) |  | Toxic |  |  |  |  |  |  |  | 
CC12CC3CC(c4ccc(O)cc41)C(C2)N3CC1CC1 (stereo unspecified) |  | Toxic | 0.63 mg/kg | 0.64 mg/kg | 0.96 mg/kg | Active |  |  |  | 
C=CCN1CC[C@]23c4c5ccc(O)c4O[C@H]2[C@@H](O)C=C[C@H]3[C@H]1C5 [NALORPHINE] |  |  | 0.58 mg/kg | 0.38 mg/kg |  |  |  | 0.77 mg/kg |  | 
CN1C2CC3c4ccc(O)cc4C(C)(C2)CC31 (stereo unspecified) |  | Toxic |  |  |  |  | inactive | 31.8 mg/kg |  | 
CN1CC[C@]23c4c5ccc(O)c4O[C@H]2[C@@H](O)C=C[C@H]3[C@H]1C5 [MORPHINE] |  |  |  |  |  |  |  | 0.26 mg/kg |  | 
